# sdo1 growth: restores growth of sdo1-depleted yeast; AID 817; z-score at 10 µM; S. cerevisiae sdo1-depleted JHY4D growth rescue, OD600 30 h; hits give high values; pdr5 snq2 efflux-pump mutant strain; actives 0.21% (n = 140,000);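 active = z-score above 3 at both the 24 hr and the 30 hr optical density reads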;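 also: z-score against mean and SD of all compound wells on the same plate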
# Measles CPE: protection of cells from measles virus; Measles virus-infected cells, CPE protection, absorbance; protection (pct of control), % at 4 µM; actives 1.5% (n = 140,000); AID 841; in the data active = protection mostly above about 24%, no sharp cut-off; inactive = mostly below about 26%
# BB579 growth dn: reduces growth of yeast BB579 in restrictive medium. S. cerevisiae BB579 growth, OD615, 48 h. inhibition, % at 10 µM. actives 0.51% (n = 140,000). AID 804;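 active = inhibition above a set limit, 3 SD over the mean compound inhibition, cut at about 44% in these data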
#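 Assay system: S. cerevisiae DeaD strain BB579 yeast. Medium: CSMM-D restrictive synthetic medium containing dextrose (glucose). Times: 4 h cell preincubation, 48 h compound exposure, 30 °C humidified. Signal: OD615 turbidity measurement. Benchmarks: positive control amphotericin B 10 µg/mL.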
# Yeast life ext: extends the lifespan of yeast; actives 0.68% (n = 130,000); inhibition of the nicotinamide effect, % at 10 µM; AID 775; S. cerevisiae growth with nicotinamide, OD615; deaD strain in restrictive glucose medium;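 active = inhibition above a set limit, placed 3 SD over the median of all compounds, cut at about 26% in these data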;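 also: 0% = nicotinamide-treated wells and 100% = cells grown without nicotinamide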
#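 Buffer or medium: CSMM-D glucose medium, restrictive; test system: modified budding yeast, DeaD strain; compound: single dose 10 µM compound, 0.25% DMSO; schedule: culture preincubation 4 h, compound exposure 48 h, both 30 °C; detection: optical density (absorbance) at 615 nm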
# RAM network inh: inhibitors of the yeast RAM network; actives 1.8% (n = 190,000); S. cerevisiae dse1pr::URA3 reporter, 5-FOA growth OD615, 2 d; analog-sensitive cbk1-as2 kinase mutant strain; inhibition, % at 50 µM;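 active = inhibition above a set limit, 3 SD over mean compound inhibition, cut at about 8.4% in these data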;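 also: 0% = DMSO-only wells with no growth and 100% = 10 µM 1-NA-PP1 full growth; inhibition rescues growth on 5-FOA so higher OD means more RAM inhibition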
# * marks the source's active call; other numbers are inactive results; · = no result shown; [ ] = remark or other dose. Sampled rows, rich in hits. Any-hit rate of the full collection: about 3.8%.
SMILES,sdo1 growth,Measles CPE,BB579 growth dn,Yeast life ext,RAM network inh
CC(=O)c1cccc(NC(=O)c2cc(Cl)sc2Cl)c1,-0.84,16,-26,-7,1
CCOC(=O)c1cnc2c(cnn2C)c1NCCCn1ccnc1,·,·,·,·,-1
COc1ccc(Cn2nnnc2C(C(C)C)N2CCc3ccccc32)cc1 (centres undefined),-1.5,4,-7,8,11*
COc1ccc(-c2cc(C(F)(F)F)nc(N3CCN(C)CC3)n2)cc1,-1.3,13,-47,-15,1
CCN1CCN(c2ccc(S(=O)(=O)N(CC)CC)cc2[N+](=O)[O-])CC1,0.45,5,-55,10,3
CC1CC(C)CN(C(=O)C2CCCN(S(=O)(=O)c3cccc4nonc34)C2)C1 (centres undefined),-0.65,53*,-34,-15,3
COc1ccccc1N(C)S(=O)(=O)c1ccc(Cl)c(C(=O)OCc2c(C)noc2C)c1,·,·,·,·,11*
CCn1c(COc2ccccc2)nnc1SCC(=O)Nc1cc(C)ccc1OC,-1.8,15,-42,-6,2
COc1ccc(S(=O)(=O)N/N=c2\oc3c(OC)cccc3cc2S(=O)(=O)c2ccc(C)cc2)cc1OC,·,·,·,·,11*
Cc1ccc(O)c(C(=O)c2cc(C(=O)NCCc3ccccc3)c(=O)n(CCc3ccccc3)c2)c1,-0.99,17,-19,3,8.9*
COC(=O)c1sc(-c2ccccc2)cc1NC(=O)c1cc(OC)cc(OC)c1,0.72,5,-42,10,8.8*
Cn1c(=O)c2c(nc(SCC(=O)NCc3ccco3)n2C)n(C)c1=O,-0.44,33*,10,-8,0
COC(=O)c1cc(Br)c(=O)n(Cc2ccc(C(=O)O)cc2)c1,1.2,32*,3,-12,2
COc1ccc(O)c(C(=O)CC(=O)c2ccccc2)c1,-2.2,5,-13,-30,2
CCN=C(NCC)SC1CC(=O)N(c2cccc(OCC)c2)C1=O (centres undefined),1.1,7,9,-22,4
COc1ccc(-c2noc(=O)[nH]2)cc1,0.63,5,-29,3,2
Cc1ccc(C(=O)c2ccccc2C(=O)O)c(O)c1,0.33,10,2,-6,1
COC(=O)c1sc(NC(=S)NC(=O)c2ccccc2C)nc1C,·,·,·,·,1
Cc1ccc(-n2c(SCC(=O)NCc3ccco3)nc3sc4c(c3c2=O)CC(C)(C)SC4)cc1,-0.83,9,-66,25,10*
CCOC(=O)C(=O)NNc1cccc(C)c1C,0.39,45*,5,3,0
CC1=C(C)/C(=N\OS(=O)(=O)c2ccc(C)cc2)C=CC1=O,-1.6,1,99*,-10,0
O=C(O)c1ccccc1C(=O)Nc1ccc(Oc2cccc3ccccc23)cc1,·,·,·,·,4
NC(=S)NN=C(Cc1ccccc1)Cc1ccccc1,·,·,·,·,0
COc1ccc(/C=C/C(=O)CC(O)(c2ccccc2)C(F)(F)F)cc1 (centres undefined),-1.6,4,-21,·,2
O=C(Nc1nc(-c2cccs2)cs1)c1ccc(Cl)cc1,-2,49*,-59,-7,5
SMILES,sdo1 growth,Measles CPE,BB579 growth dn,Yeast life ext,RAM network inh
CCOC(=O)N/N=C(/C)c1ccc([N+](=O)[O-])o1,0.29,83*,-15,-7,0
O=C(CSc1nc2ccccc2[nH]1)Nc1nc(-c2ccc(Br)cc2)cs1,-1.1,8,-20,9,6
CC(=O)c1cccc(NC(=O)C(OC(=O)/C=C/c2ccc3c(c2)OCO3)c2ccccc2)c1 (centres undefined),-0.04,4,-40,-15,5
Cc1nnn(C23CC4CC(CC(C(=O)NN)(C4)C2)C3)n1,0.79,33*,-39,4,1
O=C(O)CC1SC(=Nc2ccccc2)N(c2ccccc2)C1=O (centres undefined),-0.32,51*,2,-8,1
CC(C)CC(=O)NC(=S)N1CCN(c2ccc([N+](=O)[O-])cc2Cl)CC1,-1.1,3,-20,-1,3
CCOC(=O)CSc1nc(-c2ccc3c(c2)OCO3)ccc1C#N,1.3,10,-36,-15,7
OCCCc1nc2n(n1)C(c1cccs1)C=C(c1ccccc1)N2 (centres undefined),-0.2,64*,-20,-10,0
CC(=O)N1c2ccc3ccccc3c2C(C)CC12CCCCC2 (centres undefined),-0.05,12,-34,20,10*
CCOCCCNC(=S)N1CCCN(c2nc3cc(C)ccc3cc2C#N)CC1,·,·,·,·,5
N#C/C(=C\c1ccc([N+](=O)[O-])o1)c1nc2ccccc2[nH]1,-2.1,0,67*,21,2
Brc1ccccc1Cn1c(-c2cscn2)nc2ccccc21,-2.8,4,-60,0,-1
Cc1cc(C)c(N=Cc2c(O)n(-c3nccs3)c(=O)c3ccccc23)c(C)c1,-1.3,3,-33,19,3
O=c1c2ccccc2nnn1COc1cccc(Cl)c1,·,·,·,·,0
COc1ccc(/C=N/NC(=O)c2ccoc2C)cc1O,0.47,14,-17,-1,1
O=C(COC(=O)c1cc(S(=O)(=O)N2CCOCC2)cs1)c1ccccc1,0.9,51*,-21,-15,1
CCCN(CCC)C(=O)C[n+]1cccc(/C=N/O)c1,0.02,24,-7,2,0
COc1ccc(C(=O)Nc2cc(OC)c(Cl)cc2Cl)cc1,·,·,·,·,5
CCCn1c(C)cc(C(=O)COC(=O)c2ccc[nH]c2=O)c1C,1.3,9,45*,25,2
Cc1ccc(CNC(=O)c2oc3ccc(S(=O)(=O)N4CCC5(CC4)OCCO5)cc3c2C)cc1,0.08,26,-58,-4,5
O=C(NCC1CCCO1)C(c1ccc(F)cc1)N(CC1CCCO1)C(=O)c1ccc(-c2ccccc2)[nH]1 (centres undefined),·,·,·,·,3
CN(C)C(=O)C(=O)c1cccn1-c1cccc(Cl)c1C#N,·,·,·,·,0
COc1ccccc1N1C(=O)CCC1(C#N)c1ccccc1 (centres undefined),0.68,20,-23,-8,-1
Cc1ccccc1CCN(C(=O)Cn1nnc2ccccc21)C(C(=O)NCC1CCCO1)c1nc2ccccc2n1C (centres undefined),-0.88,5,-30,-4,1
O=C(NCCc1c[nH]c2ccccc12)C(F)(F)F,1.5,45*,-21,-22,3
SMILES,sdo1 growth,Measles CPE,BB579 growth dn,Yeast life ext,RAM network inh
CN(C)Cc1cc(CN(C)C)c(O)c(CCc2ccccc2)n1,0.99,5,-40,-6,1
CCCNC(=S)Nc1c(C)n(C)n(-c2ccccc2)c1=O,·,·,·,·,1
COc1ccc(C(C)=O)cc1COc1ccc([N+](=O)[O-])c(C)c1,·,·,·,·,8.6*
COc1cccc(-c2nnc(SCC(N)=O)n2-c2ccc(Cl)cc2)c1,0.17,57*,-4,-2,2
CC1=C(C)CC(C(=O)c2ccc(C)cc2)C(C(=O)O)C1 (centres undefined),-0.64,3,-10,30*,-1
C=CCn1c(CCCOc2ccc(Cl)cc2Cl)nnc1SCC(=O)Nc1nccs1,0.58,25,-62,0,8.9*
Cc1ccc2nc(/C(C#N)=C\c3ccc(N4CCOCC4)o3)[nH]c2c1,-2.1,8,-29,·,-1
CC(=O)N1N=C(c2ccc(C)o2)CC1c1cccc(F)c1 (centres undefined),·,·,·,·,2
Cc1c(-c2nc(N)nc(Nc3ccc(F)cc3)n2)oc2ccccc12,-0.82,9,-40,-5,3
O=C(COC(=O)c1ccc(Cl)nc1)Nc1ccc2c(c1)OCO2,·,·,·,·,2
COc1ccc(N=C2S/C(=C\c3ccc(C)o3)C(=O)N2CC(C)C)cc1,-1.8,9,-12,54,11*
Cn1c(CNS(=O)(=O)c2ccc(Cl)cc2)n[nH]c1=S,1.1,5,-10,-3,·

# Compound activity: PubChem BioAssay, several laboratories
